# Screening results from PubChem BioAssay.
# MsrA inhibitor – inhibitors of bovine MsrA. purified bovine MsrA, absorbance read-out. inhibition, % at 15.5 µM. hit rate 0.75% among 360,000. AID 651718; in the data active means inhibition above about 4.5%;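 further: 0% = vehicle wells with enzyme and 100% = reference inhibitor wells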
# bovine MsrA act – activates bovine MsrA enzyme | activation, % at 10.6 µM | purified bovine MsrA, absorbance read-out | hit rate 0.3% among 360,000; in the data active means activation above about 7.5%;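 further: 0% = vehicle and 100% = reference activator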
# NR2E3 ag-1 – agonists of human NR2E3 nuclear receptor; Q9Y5X4; CHO-S Gal4-NCOR/VP16-NR2E3 two-hybrid, luciferase; inhibition of corepressor binding, % at 3.98 µM; hit rate 0.35% among 360,000;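 active means inhibition above the mean of all tested compounds plus 3 SD, cut at about 70% in these data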;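 further: 0% = DMSO with NR2E3 transfected cells and 100% = cells lacking NR2E3 construct; higher means lower luciferase signal from less NR2E3 corepressor binding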
# NR2E3 ag-2 – NR2E3 (human) agonism; Q9Y5X4; GST-NR2E3/biotin-RetCOR TR-FRET, 1536-well; inhibition of corepressor binding, % at 4.78 µM; hit rate 0.12% among 320,000; AID 2300;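 active means percent inhibition above the cutoff of mean plus 3 SD of all tested compounds, set per screening campaign, cut at about 20% in these data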;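 further: 0% = DMSO wells and 100% = biotin wells as full block of FRET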
#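 System: GST-tagged NR2E3 plus biotinylated RetCOR corepressor; Amount: 1.35 nM GST-tagged NR2E3 final; Dosing: single nominal compound dose of 4.8 µM; Schedule: 5 h incubation at 4 °C; Technique: TR-FRET with europium anti-GST and streptavidin-D2, 340 nm excitation; Controls: biotin wells as high control, 0.6% DMSO wells as low control.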
# NadD inh – blocks S. aureus nicotinate mononucleotide adenylyltransferase; AID 602399; inhibition, % at 20 µM; purified NadD enzyme, colorimetric absorbance read-out; hit rate 0.78% among 360,000; in the data active means inhibition above about 26%
# GalR3 antagonist – blocks the human galanin receptor 3 | inhibition, % at 3 µM | HEK293 GalR3-CNG cAMP membrane potential fluorescence; galR3 body fused to GalR1 C-terminus | hit rate 0.44% among 360,000 | AID 651719;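 active means inhibition above the screen-wide average plus 3 SD, cut at about 13% in these data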;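 further: forskolin and galanin both at EC90 stimulate the cells; cAMP rise reported by CNG channel membrane potential dye signal; 0% = forskolin plus galanin with DMSO and 100% = forskolin alone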
# Target sequence (O60755 1-299 limits assumed): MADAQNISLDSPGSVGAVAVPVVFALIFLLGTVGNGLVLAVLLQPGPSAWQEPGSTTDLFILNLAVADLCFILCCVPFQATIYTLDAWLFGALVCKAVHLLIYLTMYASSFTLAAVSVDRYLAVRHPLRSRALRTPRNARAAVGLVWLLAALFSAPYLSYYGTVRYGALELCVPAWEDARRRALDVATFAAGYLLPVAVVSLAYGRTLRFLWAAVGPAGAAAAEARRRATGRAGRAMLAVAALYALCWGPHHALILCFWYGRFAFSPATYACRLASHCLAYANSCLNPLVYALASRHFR
# NR2E3 ag conf – confirmation of human NR2E3 agonists | shares compounds with NR2E3 ag-1 | CHO-S mammalian two-hybrid NR2E3-NCOR, luciferase luminescence | inhibition, % at 3.98 µM | hit rate 51% among 2,300 | AID 624378;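 active means average inhibition above a cutoff equal to the mean inhibition of all tested compounds plus one SD, cut at about 70% in these data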;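 further: 0% = DMSO in NR2E3 cells and 100% = DMSO in cells lacking NR2E3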
# VP16 counter – counter-screen for NR2E3 agonists: GAL4-VP16 reporter inhibitors | shares compounds with NR2E3 ag-1 | CHO-S GAL4-VP16 luciferase reporter, luminescence | inhibition, % at 3.98 µM | hit rate 29% among 2,300;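 active means mean inhibition above a cutoff equal to the average over all tested compounds plus one standard deviation, cut at about 70% in these data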;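 further: luciferase from a UAS reporter driven by GAL4-VP16 transactivation; 0% = DMSO with VP16-transfected cells and 100% = DMSO with cells lacking VP16; higher means less reporter light so more repression of VP16 activity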
# * marks the source's active call; other numbers are inactive results; . = no result shown. This is a sample that favours compounds with a hit; in the whole collection about 2.5% have one here.
SMILES,MsrA inhibitor,bovine MsrA act,NR2E3 ag-1,NR2E3 ag-2,NadD inh,GalR3 antagonist,NR2E3 ag conf,VP16 counter
CC(=NNC(=S)Nc1ccccc1)c1ccccn1,1,0,85*,.,-1,-5,-29,-15
Cc1ccn2c(NC3CCCC3)c(-c3ccccn3)nc2c1,1,-7,69,-1,0,-1,9,-42
COc1ccc([C@@H]2C[C@H]3[C@@H](CN2S(=O)(=O)c2ccccc2)C(=O)C[C@@H](c2cccc(Cl)c2)N3S(=O)(=O)c2ccc(C)cc2)cc1,.,6,62,.,17,.,72*,55
O=C(NCc1ccccn1)C1Nc2ccc(C(F)(F)F)cc2C2C=CCC12 (stereo unspecified),0,-4,97*,2,0,-4,-8,21
c1ccc(Cc2noc(CN3CCN(Cc4ccc5c(c4)OCO5)CC3)n2)cc1,0,-1,12,3,-9,-3,.,.
CSc1nc2ccc(NS(=O)(=O)c3ccc4c(c3)OCCO4)cc2s1,0,-5,76*,2,-4,-2,91*,82*
CCOc1ccc(S(=O)(=O)N2CCC(C(=O)N3CCN(c4ccccc4F)CC3)CC2)cc1C,-1,-3,48,-2,-3,2,6,44
O=C(NC1CCCCC1)C1c2ccccc2OCC(=O)N1C1CC1 (stereo unspecified),0,-5,-8,.,3,-6,.,.
COc1cc([N+](=O)[O-])ccc1NC(=O)NCc1ccccn1,1,-3,-12,2,2,-1,.,.
COc1ccc(C(=O)NC2CCCc3c2cnn3-c2cccc(C)c2C)o1 (stereo unspecified),1,-6,65,2,-4,-2,32,30
O=C(Nc1ccc(Cl)cc1)N1CCN(c2ncccn2)CC1,-1,-4,-13,-3,-5,-1,.,.
Cc1ccccc1Cn1cnc2ccccc21,-1,-2,-13,1,-1,5,.,.
COc1cccc(NC(=O)CSc2nc3ncc(Br)cc3[nH]2)c1,-1,-5,66,0,-2,-10,80*,33
CC(=O)c1cccc(NS(=O)(=O)c2ccc(-c3cc(C)no3)s2)c1,1,-1,96*,5,-20,-1,70*,60
CC1CCc2nc(NC(=O)CSc3nc4ccccc4o3)sc2C1 (stereo unspecified),0,4,84*,1,6,-7,62,57
CC(C)CC(=O)NC(=S)Nc1ccc(N2CCN(C(=O)c3cccs3)CC2)cc1,0,-3,65,0,0,-7,85*,68
CCC(=O)NC(c1cccs1)c1cc([N+](=O)[O-])c2cccnc2c1O (stereo unspecified),1,-4,63,0,7,-3,94*,51
CC1CCN(CCCN2C(=O)C3C(C(=O)Nc4ccc(Cl)cc4)C4C=CC3(O4)C2C(=O)NC2CCCCC2)CC1 (stereo unspecified),-2,-3,6,3,-9,-7,.,.
Cc1cc(C)c(C)c(S(=O)(=O)NCc2ccncc2)c1C,1,-2,69,4,-3,-11,46,34
Cn1c(=O)c2c(ncn2Cc2ccc(Cl)c(Cl)c2)n(C)c1=O,0,-1,19,6,0,-4,.,.
COc1ccc(S(=O)(=O)Nc2ccc3c(c2)n(C)c(=O)n3C)cc1OC,-1,-8,-29,2,-3,-4,.,.
Cn1c(NCc2ccncc2)nc2cc(-c3ccsc3)sc2c1=O,0,-4,-16,.,4,-5,.,.
CCn1c(C)cc(C(=O)COC(=O)c2ccccc2[N+](=O)[O-])c1C,.,-3,105*,.,-7,.,89*,87*
COc1ccc(CC2C(=O)NC(C)C(=O)N(C)C3Cc4ccc(cc4)Oc4cc(ccc4O)CC(C(=O)NC(C)C(=O)NC(C)C(=O)N2C)N(C)C3=O)cc1 (stereo unspecified),0,-4,103*,.,1,1,99*,96*
C=CCn1c(O)c(N=NC(=S)Nc2ccc(OC)cc2)c2ccccc21,-1,-13,38,3,5,-4,.,.
